# Screening results from PubChem.
# FN deposit inh – fibronectin deposition inhibition; AH1F fibroblasts, Alexa488-fibronectin deposition fluorescence, overnight; inhibition, % at 12.6 µM; 0.086% of 350,000 active; AID 743247;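 active means mean inhibition across replicates of 30% or more, regardless of how many single replicates reach that level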;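 further: positive control wells lacked labelled fibronectin entirely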
#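 Assay system: AH1F fibroblast monolayer, labelled fibronectin deposition. Amount: 10000 cells per well. Also added: labelled fibronectin 24 nM. Compound: single-point pinned compound. Incubation: cell attachment 1 h, compound and FN exposure overnight. Detection: fluorescence after three HBSS washes, excitation 485 nm, emission 525 nm. Read-out: inhibition of fibronectin deposition signal.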
# CaV13 FRET inh – Disruptors of the CACNA1D IQ motif to Ca2+-dependent inactivation inhibitor domain association, primary screening, Förster resonance energy transfer in intact living …; inhibition, % at 12.3 µM; AID 743397; 0.098% of 340,000 active; HEK cells, CFP/YFP FRET ICDI-IQ, plate reader, 10 min; percent FRET-ratio fall versus neutral wells;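 active means mean replicate inhibition of at least 30% and at least 1% of replicates passing that level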;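 further: 0% = median of the neutral control wells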
# Efflux pump mplx – inhibitors of Candida antifungal efflux pumps expressed in yeast; S. cerevisiae Candida pump triplex, Nile Red efflux; inhibition, % at 10 µM; AID 485275; 0.44% of 330,000 active;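 active means plate passing quality check with inhibition over a set limit, or well fluorescence over plate mean plus 4 SD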;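 further: Nile Red retained in pooled yeast measured as flow cytometry median fluorescence; 0% = buffer negative control and 100% = Enniatin B positive control; higher means more Nile Red kept so more efflux inhibition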
# SR-BI uptake up – SR-BI HDL lipid transfer activation; CHO ldlA[mSR-BI] cells, DiI-HDL uptake fluorescence, 3 h; 100 = double the neutral-control signal; activation, % at 12.5 µM; 0.096% of 320,000 active; AID 504775;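 active means mean replicate activation of at least 60% and every replicate at or above 60%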;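 further: 0% = median plate neutral-control signal and 100% = twice that signal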
#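 Test system: SR-BI-overexpressing, LDLR-lacking CHO cells. Measured by: DiI fluorescence, bottom read. Medium: Ham's F12 with 0.5% BSA, HEPES 25 mM, pH 7.4. Timing: 3 h uptake period with compound, 37 °C.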
# SR-BI DiI inh – inhibitors of mouse SR-BI mediated HDL lipid uptake | inhibition, % at 12.5 µM | ldlA[mSR-BI] CHO cells, DiI-HDL uptake fluorescence, 3 h | 0.96% of 320,000 active | AID 488896 | Q61009;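 active means mean replicate inhibition of at least 70% and a set share of replicates each scoring 70 or more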;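 further: 0% = median of neutral control wells and 100% = median of positive control wells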
# Target sequence (Q61009 whole entry, looked up): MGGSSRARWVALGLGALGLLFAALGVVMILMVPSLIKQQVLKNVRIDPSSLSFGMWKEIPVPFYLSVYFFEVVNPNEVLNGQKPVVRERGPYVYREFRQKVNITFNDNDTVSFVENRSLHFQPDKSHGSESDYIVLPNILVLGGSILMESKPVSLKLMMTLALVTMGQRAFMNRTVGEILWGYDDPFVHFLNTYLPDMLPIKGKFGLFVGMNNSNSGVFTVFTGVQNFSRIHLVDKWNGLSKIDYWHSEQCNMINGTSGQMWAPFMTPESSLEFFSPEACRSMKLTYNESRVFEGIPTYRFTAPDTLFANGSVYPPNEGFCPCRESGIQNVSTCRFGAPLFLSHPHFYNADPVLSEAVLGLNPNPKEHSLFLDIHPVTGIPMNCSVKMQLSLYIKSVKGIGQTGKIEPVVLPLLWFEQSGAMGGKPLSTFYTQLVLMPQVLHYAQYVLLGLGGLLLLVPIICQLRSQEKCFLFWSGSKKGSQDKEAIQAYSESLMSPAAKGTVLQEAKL
# Yeast cmpd fluor – flagged as fluorescent in efflux inhibitor counter-screen. shares compounds with Efflux pump mplx. S. cerevisiae AD/pABC3, compound fluorescence, flow cytometry. fluorescence ratio to DMSO, % at 10 µM. 4% of 1,700 active. AID 588517;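 active means fluorescence ratio to DMSO above its plate's cutoff, the plate mean ratio plus 5 SD, cut at about 210% in these data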;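 further: unstained yeast with no Nile Red so the signal is compound autofluorescence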
# Mdr1 pump inh – blocks the Candida albicans Mdr1 efflux pump in yeast | shares compounds with Efflux pump mplx | S. cerevisiae AD/CaMDR1, Nile Red efflux, flow cytometry | inhibition, % at 10 µM | 1% of 1,700 active | AID 588518; in the data active means inhibition above about 26%;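 further: 0% = DMSO vehicle and 100% = reference inhibitor; higher means more Nile Red retained so more efflux inhibition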
# CaCdr2 efflux inh – inhibitors of Candida albicans Cdr2 efflux pump; S. cerevisiae AD/CaCDR2, Nile Red retention, flow cytometry; shares compounds with Efflux pump mplx; Nile Red retention ratio vs DMSO, % at 10 µM; 4% of 1,700 active; in the data active means Nile Red retention ratio vs DMSO above about 190%;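 further: higher ratio means more blocking of Cdr2 efflux of the dye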
# CaCdr1 efflux inh – inhibitors of Candida albicans Cdr1 efflux pump. 1% of 1,700 active. S. cerevisiae AD/CaCDR1, Nile Red efflux, flow cytometry. AID 588522. shares compounds with Efflux pump mplx. inhibition, % at 10 µM;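 active means inhibition above the screen-wide mean plus twice its standard deviation, cut at about 32% in these data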
# Starred values were filed as active, the others as inactive; . = no result given. A selection: hits, their analogues and other compounds. The true share with any hit is near 1.2%.
SMILES,FN deposit inh,CaV13 FRET inh,Efflux pump mplx,SR-BI uptake up,SR-BI DiI inh,Yeast cmpd fluor,Mdr1 pump inh,CaCdr2 efflux inh,CaCdr1 efflux inh
COc1ccccc1-n1c(=O)c(C#N)c(-c2ccc([N+](=O)[O-])cc2)c2cc(C(=O)c3cc(F)ccc3O)cnc21,-4,-9,0,7,-7,.,.,.,.
Cc1cccc(CS(=O)(=O)c2ncc(Cl)c(C(=O)Nc3c(C)cccc3C)n2)c1,12,-3,0,5,-5,.,.,.,.
N#Cc1ncc(-c2ccc3c(c2)OCCOCCOCCOCCOCCO3)nc1C#N,11,-6,1,11,-11,.,.,.,.
COc1nc(N/N=C/c2ccc(-c3ccccc3[N+](=O)[O-])o2)nc(N2CCOCC2)n1,4,-3,16*,-36,36,135,0,91,1
COc1ccc(CC(=O)O/N=C(\N)c2ccccc2)cc1OC,13,-21,0,-2,2,108,0,97,0
Cc1ccc(C)c(Cn2nnc3c(=O)[nH]c(C4CCN(S(=O)(=O)c5ccc(S(=O)(=O)NC6CC6)cc5)CC4)nc32)c1,12,-2,3.1*,-1,1,99,0,105,0
COc1ccc2sc(-c3ccccc3OC)c(-c3ccc(OCCN4CCOCC4)cc3)c2c1,.,.,128*,-7,7,106,89*,94,100*
O=Cc1cn(CC(=O)Nc2ccc3c(c2)OCO3)c2ccccc12,-1,-6,1.1*,-4,4,104,0,109,0
O=C(C1CCC1)N1CC(=O)N2[C@@H](CO)[C@@H](c3ccc(C#CCc4ccccc4)cc3)[C@@H]2C1,-8,.,.,.,.,.,.,.,.
CC(C)NC(=O)N1C2CN(Cc3ccc(F)cc3)CC1C2c1ccc(Br)cc1 (configuration not stated),-7,.,.,.,.,.,.,.,.
Cc1ccc(C)c(Cn2nnc3c(=O)[nH]c(C4CCN(S(=O)(=O)c5ccc(S(=O)(=O)N(C)C)cc5)CC4)nc32)c1,1,-5,0,13,-13,93,0,116,0
CCCCCC(=O)N/N=C(\C)c1ccc(Cl)cc1,.,-8,9.8*,16,-16,111,0,97,0
CCOCCCNS(=O)(=O)c1cc(Br)cc2c1N(C(=O)C1CC1)CC2,7,.,0,-27,27,.,.,.,.
CC(=O)N(C)C[C@H]1Oc2ccccc2CC(=O)N(C)C[C@H]1C,8,.,.,.,.,.,.,.,.
C[C@H](CO)N1C[C@H](C)[C@H](CN(C)Cc2ccncc2)Oc2cc(C#C[C@@H](C)O)ccc2S1(=O)=O,-11,.,.,.,.,.,.,.,.
Cn1nc([N+](=O)[O-])nc1Sc1ccc(Cl)cc1,-1,-4,0.8*,-17,17,89,0,107,0
N#Cc1cccc(-c2ccc(C3[C@@H]4CN(C(=O)Cc5ccccc5)C[C@H]3N4)cc2)c1 (some centres not stated),8,.,.,.,.,.,.,.,.
O=C(O)c1ccc(-c2ccc(/C=c3/sc4nc5ccccc5n4c3=O)o2)cc1Cl,7,-5,0.8*,8,-8,103,0,148,0
O=C(COC(=O)Cn1cnc2ccccc2c1=O)NNC(=O)c1ccc(Br)cc1,2,-2,0.8*,15,-15,105,0,97,0
O=C(NNC(=O)C1COc2ccccc2O1)c1cccc([N+](=O)[O-])c1 (configuration not stated),-16,-5,1.2*,13,-13,107,0,97,0
CC(C)c1ccccc1-n1c(SCc2cc(=O)oc3ccc4ccccc4c23)nnc1-c1cccnc1,-5,-12,15*,-3,3,103,0,98,0
CCC1=C(OC(=O)N(CC)CC)N2C(=O)OC(=NCCc3c[nH]c4ccccc34)[C@]2(Cc2ccccc2)[C@H]2C1=CC[C@H]1C(=O)N(CC(=O)OC)C(=O)[C@H]12,-20,-5,7.3*,23,-23,113,2,135,0
N#Cc1cccc(-c2ccc(C3[C@H]4CNC[C@@H]3N4Cc3ccc4c(c3)OCO4)cc2)c1 (some centres not stated),3,.,.,.,.,.,.,.,.
COc1ccccc1OCC(=O)Nc1ccc(N2CCCCC2)cc1,-6,-1,0,-40,40,.,.,.,.
COCC(=O)N1C[C@H](C)[C@H](OC)CN(C)C(=O)c2ccc(NC(=O)Nc3ccccc3)cc2OC[C@H]1C,10,.,.,.,.,.,.,.,.
SMILES,FN deposit inh,CaV13 FRET inh,Efflux pump mplx,SR-BI uptake up,SR-BI DiI inh,Yeast cmpd fluor,Mdr1 pump inh,CaCdr2 efflux inh,CaCdr1 efflux inh
O=C(COc1ccc(-c2ccccc2)cc1)NNC(=O)Nc1ccc(F)cc1F,.,.,3.0*,9,-9,109,0,110,0
CC1C(=O)N2CCCc3cc(S(=O)(=O)N4CCCCC4)cc1c32 (configuration not stated),.,-7,0.7*,-14,14,105,0,99,0
CCOC(=O)c1nn(-c2ccccc2)c(=O)c(C#N)c1C,.,.,1.0*,25,-25,101,0,116,0
COC(=O)c1cc(NC(=O)c2cccnc2)cc(C(=O)OC)c1,1,-5,0,-14,14,.,.,.,.
CN(CCC#N)C(=O)COC(=O)c1ccc(Cl)c(S(=O)(=O)N(C)c2ccccc2)c1,-6,-2,0,-19,19,.,.,.,.
COc1ccc(-c2nc(NC(=O)c3nc4nccc(C)n4n3)sc2C)cc1,-7,-1,1.0*,-9,9,95,0,116,0
CC1CCCN(S(=O)(=O)c2cc3c4c(c2)C(C)C(=O)N4CCC3)C1 (configuration not stated),9,-14,0,1,-1,.,.,.,.
CCCCSC1=N/C(=C/c2ccsc2)C(=O)N1c1ccccc1,5,-2,5.8*,-47,47,105,0,93,0
O=C(O)C[C@H]1C[C@H]2c3cc(NC(=O)c4ccc5c(c4)OCO5)ccc3O[C@H]2[C@H](CO)O1,-1,.,.,.,.,.,.,.,.
Cc1ccc(C)c(OCc2cc(C(=O)N(C)Cc3ccccn3)no2)c1,-11,-3,0,3,-3,.,.,.,.
COc1cc(OC)cc(-c2sc3ccc(OC)cc3c2-c2ccc(OCCN3CCOCC3)cc2)c1,.,.,160*,-18,18,100,95*,102,128*
CCn1c(SCC(=O)c2ccc(C)cc2)nnc1-c1ccncc1,1,-4,8.2*,5,-5,114,0,114,0
C[C@H](CO)N1C[C@H](C)[C@@H](CN(C)S(=O)(=O)c2cn(C)cn2)Oc2c(NC(=O)C3CCOCC3)cccc2C1=O,-8,.,.,.,.,.,.,.,.
O=C(NNC(=O)c1cccc2ccccc12)c1ccc(Cl)cc1,-10,-10,.,-6,6,.,.,.,.
COc1ccc(-c2cc(C(=O)Nc3ccc(C)c(N)c3)c3ccccc3n2)cc1,0,-18,0.5*,-63,63,107,0,103,0
